# Biological target: T1, Melatonin receptor type 1A (Homo sapiens, UniProt P48039)
# Test: Intrinsic activity of Melatonin receptor type 1A evaluated on [35S]GTP-gamma-S, binding in Chinese hamster ovarian (CHO) cells
# Format: functional, cell-based
# T1 sequence (P48039 whole entry): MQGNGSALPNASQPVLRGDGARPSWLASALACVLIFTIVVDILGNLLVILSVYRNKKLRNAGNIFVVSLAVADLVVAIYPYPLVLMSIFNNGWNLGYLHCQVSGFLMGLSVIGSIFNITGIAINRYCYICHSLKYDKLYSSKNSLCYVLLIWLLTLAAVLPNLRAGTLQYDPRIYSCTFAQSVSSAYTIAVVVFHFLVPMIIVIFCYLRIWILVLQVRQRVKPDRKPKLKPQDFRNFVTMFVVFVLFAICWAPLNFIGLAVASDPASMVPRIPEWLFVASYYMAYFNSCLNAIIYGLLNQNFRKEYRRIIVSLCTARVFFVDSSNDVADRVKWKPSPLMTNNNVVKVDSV
row,SMILES,EC50 [nM]
1,COc1ccc2oc(Cc3cccc(C(F)(F)F)c3)c(CCNC(C)=O)c2c1,> 10000

# Biological target: T2, Melatonin receptor type 1B (Homo sapiens, UniProt P49286)
# T2 sequence (P49286 whole entry): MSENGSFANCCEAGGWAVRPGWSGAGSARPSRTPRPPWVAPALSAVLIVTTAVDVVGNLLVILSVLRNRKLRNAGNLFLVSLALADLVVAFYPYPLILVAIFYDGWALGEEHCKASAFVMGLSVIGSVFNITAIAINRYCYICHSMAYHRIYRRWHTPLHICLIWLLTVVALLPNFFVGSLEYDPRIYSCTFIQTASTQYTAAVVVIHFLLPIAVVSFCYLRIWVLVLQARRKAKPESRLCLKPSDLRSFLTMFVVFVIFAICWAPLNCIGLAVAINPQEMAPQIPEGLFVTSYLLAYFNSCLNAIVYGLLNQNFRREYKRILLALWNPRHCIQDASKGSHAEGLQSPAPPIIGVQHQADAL
# Test: Intrinsic activity at human Melatonin receptor type 1B evaluated on [35S]GTP-gamma-S, binding in Chinese hamster ovarian (CHO) cells
# Format: functional, cell-based
row,SMILES,EC50 [nM]
1,CCc1ccc2oc(Cc3cccc(OC)c3)c(CCNC(C)=O)c2c1,19
2,COc1ccc2oc(Cc3ccccc3)c(CCNC(C)=O)c2c1,> 10000
3,COc1ccc2oc(Cc3cccc(C(F)(F)F)c3)c(CCNC(C)=O)c2c1,1.26
4,COc1ccc2oc(Cc3ccccc3OC)c(CCNC(C)=O)c2c1,0.41
5,C=CCC(=O)NCCc1c(Cc2ccccc2)oc2ccc(OC)cc12,0.17
6,COc1ccc(Cc2oc3ccc(OC)cc3c2CCNC(C)=O)cc1,> 10000
7,COc1ccc2oc(-c3ccccc3)c(CCNC(C)=O)c2c1,0.096
8,C=CCC(=O)NCCc1c(Cc2cccc(OC)c2)oc2ccc(OC)cc12,0.39
9,CC(=O)NCCc1c(Cc2ccccc2)oc2ccccc12,> 10000
10,COc1ccc2oc(CC3CCCCC3)c(CCNC(C)=O)c2c1,10
11,COc1cccc(Cc2oc3ccc(OC)cc3c2CCNC(C)=O)c1,0.72

# Biological target: T2, Melatonin receptor type 1B
# Test: Binding affinity on human melatonin receptor type 1B stably transfected in human embryonic kidney (HEK 293) cells using 2-[125I]iodomelatonin as radioligand.
# Format: cell-based, HEK293
row,SMILES,Ki [nM]
1,COc1ccc2oc(-c3ccccc3)c(CCNC(=O)c3ccco3)c2c1,1.7
2,CCc1ccc2oc(Cc3cccc(OC)c3)c(CCNC(C)=O)c2c1,17
3,C=CC(=O)NCCc1c(-c2ccccc2)oc2ccc(OC)cc12,0.01
4,COc1ccc2oc(Cc3ccccc3)c(CCNC(C)=O)c2c1,0.05
5,COc1ccc2oc(Cc3cccc(Cl)c3)c(CCNC(C)=O)c2c1,0.22
6,COc1ccc2oc(Cc3cccc(C(F)(F)F)c3)c(CCNC(C)=O)c2c1,1.17
7,C/C=C/C(=O)NCCc1c(-c2ccccc2)oc2ccc(OC)cc12,0.21
8,COc1cccc(Cc2oc3ccccc3c2CCNC(C)=O)c1,18.6
9,CCCC(=O)NCCc1c(Cc2ccccc2)oc2ccc(OC)cc12,0.2
10,CNC(=O)NCCc1c(-c2ccccc2)oc2ccc(OC)cc12,0.04
11,CC(=O)NCCc1c(Cc2ccccc2)oc2ccc(O)cc12,79.9
12,C=CC(=O)NCCc1c(Cc2ccccc2)oc2ccc(OC)cc12,0.69
13,COc1ccc2oc(Cc3c(Cl)cccc3Cl)c(CCNC(C)=O)c2c1,12.8
14,CCCCCCOc1ccc2oc(Cc3ccccc3)c(CCNC(C)=O)c2c1,3.21
15,COc1ccc2oc(Cc3ccccc3OC)c(CCNC(C)=O)c2c1,0.34
16,COc1ccc2oc(Cc3cccnc3)c(CCNC(C)=O)c2c1,3.53

row,SMILES,Ki [nM]
1,COc1ccc2oc(Cc3ccccc3)c(CCNC(=O)CI)c2c1,0.41
2,C=CCC(=O)NCCc1c(Cc2ccccc2)oc2ccc(OC)cc12,0.06
3,C=CC(=O)NCCc1c(Cc2cccc(OC)c2)oc2ccc(OC)cc12,2.76
4,COc1ccc(Cc2oc3ccc(OC)cc3c2CCNC(C)=O)cc1,0.5
5,COc1ccc2oc(-c3ccccc3)c(CCNC(C)=O)c2c1,0.02
6,COc1ccc2oc(Cc3ccccc3)c(CCNC(=O)c3ccco3)c2c1,36.7
7,COc1ccc2oc(Cc3cc(C(F)(F)F)cc(C(F)(F)F)c3)c(CCNC(C)=O)c2c1,340
8,CCCCCOc1ccc2oc(Cc3ccccc3)c(CCNC(C)=O)c2c1,9.64
9,C=CCC(=O)NCCc1c(-c2ccccc2)oc2ccc(OC)cc12,0.02
10,CNC(=O)NCCc1c(Cc2ccccc2)oc2ccc(OC)cc12,0.35
11,CC(=O)NCCc1c(Cc2ccccc2)oc2ccccc12,10.6
12,COc1ccc2oc(CC3CCCCC3)c(CCNC(C)=O)c2c1,2.49
13,COc1ccc2oc(Cc3cccc(F)c3)c(CCNC(C)=O)c2c1,0.23
14,CCc1ccc2oc(Cc3ccccc3)c(CCNC(C)=O)c2c1,8.25
15,COc1ccc2oc(CCCc3ccccc3)c(CCNC(C)=O)c2c1,1.52
16,COc1cccc(Cc2oc3ccc(OC)cc3c2CCNC(C)=O)c1,0.32

# Biological target: T1, Melatonin receptor type 1A
# Test: Binding affinity on human melatonin receptor type 1A stably transfected in human embryonic kidney (HEK 293) using 2-[125I]iodomelatonin as radioligand.
# Format: cell-based, HEK293
row,SMILES,Ki [nM]
1,COc1ccc2oc(-c3ccccc3)c(CCNC(=O)c3ccco3)c2c1,12.9
2,CCc1ccc2oc(Cc3cccc(OC)c3)c(CCNC(C)=O)c2c1,288
3,C=CC(=O)NCCc1c(-c2ccccc2)oc2ccc(OC)cc12,0.02
4,COc1ccc2oc(Cc3cccc(Cl)c3)c(CCNC(C)=O)c2c1,7.19
5,COc1ccc2oc(Cc3cccc(C(F)(F)F)c3)c(CCNC(C)=O)c2c1,80
6,C/C=C/C(=O)NCCc1c(-c2ccccc2)oc2ccc(OC)cc12,1.01
7,COc1cccc(Cc2oc3ccccc3c2CCNC(C)=O)c1,229
8,CCCC(=O)NCCc1c(Cc2ccccc2)oc2ccc(OC)cc12,3.29
9,CNC(=O)NCCc1c(-c2ccccc2)oc2ccc(OC)cc12,0.04
10,CC(=O)NCCc1c(Cc2ccccc2)oc2ccc(O)cc12,569
11,C=CC(=O)NCCc1c(Cc2ccccc2)oc2ccc(OC)cc12,53.7
12,COc1ccc2oc(Cc3c(Cl)cccc3Cl)c(CCNC(C)=O)c2c1,84.5
13,CCCCCCOc1ccc2oc(Cc3ccccc3)c(CCNC(C)=O)c2c1,8.2
14,COc1ccc2oc(Cc3ccccc3OC)c(CCNC(C)=O)c2c1,14.3
15,COc1ccc2oc(Cc3cccnc3)c(CCNC(C)=O)c2c1,29
16,COc1ccc2oc(Cc3ccccc3)c(CCNC(=O)CI)c2c1,8.67

row,SMILES,Ki [nM]
1,C=CCC(=O)NCCc1c(Cc2ccccc2)oc2ccc(OC)cc12,3.51
2,C=CC(=O)NCCc1c(Cc2cccc(OC)c2)oc2ccc(OC)cc12,55
3,COc1ccc(Cc2oc3ccc(OC)cc3c2CCNC(C)=O)cc1,24
4,COc1ccc2oc(-c3ccccc3)c(CCNC(C)=O)c2c1,0.01
5,COc1ccc2oc(Cc3ccccc3)c(CCNC(=O)c3ccco3)c2c1,698
6,COc1ccc2oc(Cc3cc(C(F)(F)F)cc(C(F)(F)F)c3)c(CCNC(C)=O)c2c1,476
7,CCCCCOc1ccc2oc(Cc3ccccc3)c(CCNC(C)=O)c2c1,42.7
8,C=CCC(=O)NCCc1c(-c2ccccc2)oc2ccc(OC)cc12,0.01
9,CNC(=O)NCCc1c(Cc2ccccc2)oc2ccc(OC)cc12,5.37
10,CC(=O)NCCc1c(Cc2ccccc2)oc2ccccc12,155
11,COc1ccc2oc(CC3CCCCC3)c(CCNC(C)=O)c2c1,66.4
12,COc1ccc2oc(Cc3cccc(F)c3)c(CCNC(C)=O)c2c1,0.75
13,CCc1ccc2oc(Cc3ccccc3)c(CCNC(C)=O)c2c1,64.4
14,COc1ccc2oc(CCCc3ccccc3)c(CCNC(C)=O)c2c1,31.5
15,COc1cccc(Cc2oc3ccc(OC)cc3c2CCNC(C)=O)c1,40.6

# Biological target: T1, Melatonin receptor type 1A
# Test: Intrinsic activity evaluated on [35S]GTP -gamma-S binding in Chinese hamster ovarian (CHO) cells, stably expressing human Melatonin receptor type 1A
# Format: functional, cell-based
row,SMILES,EC50 [nM]
1,CCc1ccc2oc(Cc3cccc(OC)c3)c(CCNC(C)=O)c2c1,> 10000
2,COc1ccc2oc(Cc3ccccc3)c(CCNC(C)=O)c2c1,21
3,COc1ccc2oc(Cc3ccccc3OC)c(CCNC(C)=O)c2c1,> 10000
4,C=CCC(=O)NCCc1c(Cc2ccccc2)oc2ccc(OC)cc12,25
5,COc1ccc(Cc2oc3ccc(OC)cc3c2CCNC(C)=O)cc1,> 10000
6,COc1ccc2oc(-c3ccccc3)c(CCNC(C)=O)c2c1,0.17
7,C=CCC(=O)NCCc1c(Cc2cccc(OC)c2)oc2ccc(OC)cc12,138
8,CC(=O)NCCc1c(Cc2ccccc2)oc2ccccc12,> 10000
9,COc1ccc2oc(CC3CCCCC3)c(CCNC(C)=O)c2c1,481
10,COc1cccc(Cc2oc3ccc(OC)cc3c2CCNC(C)=O)c1,37

# Biological target: T1, Melatonin receptor type 1A
# Test: Antagonist potency determined against 30 nM melatonin for Melatonin receptor type 1A
# Format: functional
# Outline: (§1)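 Antagonist mode of [³⁵S]GTPγS binding on membranes (20 µg/mL) of CHO cells stably expressing human MT₁ or MT₂. […] Incubation 1 h at room temperature, GF/B filtration. Nonspecific binding with 10 µM GTPγS.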
row,SMILES,Kb [nM]
1,CCc1ccc2oc(Cc3cccc(OC)c3)c(CCNC(C)=O)c2c1,266
2,COc1ccc2oc(Cc3cccc(C(F)(F)F)c3)c(CCNC(C)=O)c2c1,89
3,COc1ccc2oc(Cc3ccccc3OC)c(CCNC(C)=O)c2c1,26
4,COc1ccc(Cc2oc3ccc(OC)cc3c2CCNC(C)=O)cc1,35
5,C=CCC(=O)NCCc1c(Cc2cccc(OC)c2)oc2ccc(OC)cc12,57
6,CC(=O)NCCc1c(Cc2ccccc2)oc2ccccc12,27
7,COc1ccc2oc(CC3CCCCC3)c(CCNC(C)=O)c2c1,242
8,COc1cccc(Cc2oc3ccc(OC)cc3c2CCNC(C)=O)c1,26

# Biological target: T3, Melatonin receptor type 1B (Homo sapiens) (UniProt P49286)
# T3 sequence (whole entry): T2 sequence (P49286 whole entry)
# Test: Antagonist potency determined against 3 nM melatonin for Melatonin receptor type 1B
# Format: functional
# Outline: as §1
row,SMILES,Kb [nM]
1,CCc1ccc2oc(Cc3cccc(OC)c3)c(CCNC(C)=O)c2c1,18
2,COc1ccc2oc(Cc3ccccc3)c(CCNC(C)=O)c2c1,0.21
3,COc1ccc2oc(Cc3cccc(C(F)(F)F)c3)c(CCNC(C)=O)c2c1,2.4
4,COc1ccc2oc(Cc3ccccc3OC)c(CCNC(C)=O)c2c1,0.88
5,C=CCC(=O)NCCc1c(Cc2ccccc2)oc2ccc(OC)cc12,0.16
6,COc1ccc(Cc2oc3ccc(OC)cc3c2CCNC(C)=O)cc1,0.42
7,C=CCC(=O)NCCc1c(Cc2cccc(OC)c2)oc2ccc(OC)cc12,0.24
8,CC(=O)NCCc1c(Cc2ccccc2)oc2ccccc12,12
9,COc1ccc2oc(CC3CCCCC3)c(CCNC(C)=O)c2c1,7
10,COc1cccc(Cc2oc3ccc(OC)cc3c2CCNC(C)=O)c1,1.65

# Reference: ChEMBL document CHEMBL1135482 (J Med Chem, 2002)
